We go through two substances from article PMC11494403 (Nature plants, 2024).

A short description of test [1]: MST, binding to Alexa Fluor 647-labelled oligogalacturonide OG7–13^647. The conditions noted are these: relative to wild-type RALF22. A digest of the protocol:
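Wild-type or mutant peptide, titrated from 200µM, against 40nM Alexa Fluor 647-labelled, fully demethylesterified 7-13mer oligogalacturonide. Incubated 10min at RT, then thermophoresis on a Monolith NT.115 at medium MST power and 80% LED excitation. Data kept only at S/N >5 with no aggregation or ligand-induced initial fluorescence change. Kd averaged over 3 independent experiments.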

Another test has as its system root. The conditions noted are these: RALF1-induced; cited from earlier work.
The subject of another test is RHs. The conditions noted are these: 2 day exposure to exogenous RALF1; cited from earlier work.

“AQKKYISYGAMARNSVPCSARGASYYNCQAGAQANPYSRGCSTITRCRR [RALF22^R82A,R90A,R100A]”: the “fold reduction in affinity for OG7–13^647” value in test [1] is recorded as 5.2 fold.

As to “RALF1: exogenous RALF1 peptide of an earlier study (ATTKYISYQSLKRNSVPCSRRGASYYNCQNGAQANPYSRGCSKIARCRS; Protein RALF-like 1; UniProt Q9SRY3 72-120, looked up)”, the root growth result in the test with root is reported as “root growth inhibition”. The root hair length entry in the test with RHs was “longer RHs”.
